Key:
[1] = tested on: Human immunodeficiency virus 1; test: Antiviral activity against HIV1 3B infected in human PBMC assessed as inhibition of viral replication after 7 days by scintillation counting; format: functional, organism-based; conditions: Human immunodeficiency virus 1, 3B, 168 h
In short: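 PHA/IL-2-stimulated donor PBMCs at 4 × 10^6 cells/ml in RPMI with 20% FCS and 10% IL-2. Cells were pre-incubated with compound for 1 h, then infected with HIV-1 IIIB pre-mixed with compound for 7 days at 37°C. Supernatant reverse transcriptase was measured with poly(rA)·oligo(dT) and [3H]dTTP for 2 h, captured on DE-81 filters, and counted.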

[2] = tested on: Human immunodeficiency virus 1; test: Antiviral activity against HIV1 3B infected in human HOS cells after 72 hrs by luminescence assay; format: functional, organism-based; conditions: Human immunodeficiency virus 1, 3B
In short: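 HOS cells express hCXCR4, hCCR5 and hCD4 plus an HIV-1 LTR-luciferase reporter. 6,000 cells/well were plated in DMEM with 2% FCS and grown overnight, then pre-incubated with compound for 1 h. Virus pre-mixed with compound was added, and cells were incubated 72 h at 37°C. Read-out was luciferase luminescence. IC50 from a four-parameter logistic fit.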

[3] = tested on: Human immunodeficiency virus 1; test: Antiviral activity against HIV1 3B infected in human HOS cells after 72 hrs by luminescence assay in presence of 45 mg/ml human serum albumin; format: functional, organism-based; conditions: Human immunodeficiency virus 1, 3B
In short: (§1)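 HOS LTR-luciferase viral assay (1 h compound pre-incubation, virus plus compound, 72 h, 37°C, luminescence) run with human serum albumin (45 mg/ml) with or without α-acid glycoprotein (1 mg/ml). Protein-free IC50 served as baseline for fold shift.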

[4] = tested on: Human immunodeficiency virus 1; test: Antiviral activity against HIV1 3B infected in human HOS cells after 72 hrs by luminescence assay in presence of alpha-acid glycoprotein and human serum albumin; format: functional, organism-based; conditions: Human immunodeficiency virus 1, 3B; in short: as §1
[5] = molecular target: C-X-C chemokine receptor type 4 (Homo sapiens) (UniProt P61073); test: Antagonist activity at human CXCR4 expressed in HEK293 cells assessed as inhibition of SDF1-induced increase in intracellular calcium level treated 15 mins before agonist challenge measured after 1 hr by FLIPR assay relative to control; format: functional, cell-based
In short: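 HEK-293 cells transiently transduced by BacMam with CXCR4 (MOI 50) and chimeric Gqi5 (MOI 12.5), plated 40,000 per well, left 24 h at 37°C for expression. Cells then loaded with calcium dye in DMEM/F-12 containing 2.5 mM probenecid and 0.1% BSA for 1 h at 37°C. Intracellular calcium read by FLIPR. For antagonism, compound was added 15 min before SDF-1, used at an EC80 concentration.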

[6] = molecular target: T1, Cytochrome P450 1A2 (Homo sapiens, UniProt P05177); test: Inhibition of CYP1A2 up to 30 uM; format: ADME
T1 sequence (P05177 whole entry): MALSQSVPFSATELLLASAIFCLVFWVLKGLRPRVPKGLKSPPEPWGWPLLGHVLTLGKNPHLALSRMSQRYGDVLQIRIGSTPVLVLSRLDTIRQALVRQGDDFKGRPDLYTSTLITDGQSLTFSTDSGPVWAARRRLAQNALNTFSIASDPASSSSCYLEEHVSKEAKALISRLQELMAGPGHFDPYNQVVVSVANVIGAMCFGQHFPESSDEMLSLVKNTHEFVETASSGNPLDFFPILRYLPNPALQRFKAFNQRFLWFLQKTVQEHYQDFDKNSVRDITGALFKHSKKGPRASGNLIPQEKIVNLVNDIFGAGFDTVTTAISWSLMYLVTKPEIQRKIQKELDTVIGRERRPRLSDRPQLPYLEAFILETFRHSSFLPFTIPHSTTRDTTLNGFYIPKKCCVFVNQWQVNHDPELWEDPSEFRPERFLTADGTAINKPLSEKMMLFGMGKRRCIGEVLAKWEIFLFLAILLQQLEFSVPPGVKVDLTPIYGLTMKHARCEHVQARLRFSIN

[7] = Clearance in dog at 1 mg/kg, iv administered as single dose after 24 hrs by liquid chromatography-mass spectroscopy; format: ADME, organism-based, Canis lupus familiaris; set-up: dose 1 mg/kg, route intravenous; conditions: in vivo
In short: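 Single intravenous dose of 1 mg/kg. Plasma was sampled at serial times over 24 h and measured by LC-MS/MS. Clearance was derived by pharmacokinetic analysis.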

[8] = Volume of distribution at steady state in mouse at 1 mg/kg, iv administered as single dose after 24 hrs by liquid chromatography-mass spectroscopy; format: ADME, organism-based; set-up: dose 1 mg/kg, route intravenous; conditions: in vivo, read-out: Vdss
[9] = Half life in rat at 3 mg/kg, po administered as single dose by liquid chromatography-mass spectroscopy; format: ADME, organism-based; set-up: dose 3 mg/kg, route oral; conditions: in vivo
[10] = Half life in dog at 3 mg/kg, po administered as single dose by liquid chromatography-mass spectroscopy; format: ADME, organism-based, Canis lupus familiaris; set-up: dose 3 mg/kg, route oral; conditions: in vivo
In short: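 Single oral dose of 3 mg/kg. Plasma was sampled at serial times over 24 h and measured by LC-MS/MS. Half-life was derived by pharmacokinetic analysis.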

[11] = Oral bioavailability in mouse at 3 mg/kg administered as single dose after 24 hrs by liquid chromatography-mass spectroscopy; format: ADME, organism-based; conditions: in vivo
[12] = Oral bioavailability in dog at 3 mg/kg administered as single dose after 24 hrs by liquid chromatography-mass spectroscopy; format: ADME, organism-based, Canis lupus familiaris; conditions: in vivo
[13] = molecular target: Angiotensin-converting enzyme (Homo sapiens, UniProt P12821); test: Inhibition of ACE
[14] = tested on: Human immunodeficiency virus 1; test: Antiviral activity against HIV1 isolate 05-121782 assessed as inhibition of viral replication after 7 days by scintillation counting; format: functional, organism-based; conditions: Human immunodeficiency virus 1, isolate 05-121782, 168 h
[15] = tested on: Human immunodeficiency virus 1; test: Antiviral activity against HIV1 isolate 05-121786 assessed as inhibition of viral replication after 7 days by scintillation counting; format: functional, organism-based; conditions: Human immunodeficiency virus 1, isolate 05-121786, 168 h
[16] = tested on: Human immunodeficiency virus 1; test: Antiviral activity against HIV1 isolate 05-121777 assessed as inhibition of viral replication after 7 days by scintillation counting; format: functional, organism-based; conditions: Human immunodeficiency virus 1, isolate 05-121777, 168 h
[17] = tested on: Human immunodeficiency virus 1; test: Antiviral activity against HIV1 isolate 05-121780 assessed as inhibition of viral replication after 7 days by scintillation counting; format: functional, organism-based; conditions: Human immunodeficiency virus 1, isolate 05-121780, 168 h
[18] = tested on: Human immunodeficiency virus 1; test: Antiviral activity against HIV1 isolate 05-121781 assessed as inhibition of viral replication after 7 days by scintillation counting; format: functional, organism-based; conditions: Human immunodeficiency virus 1, isolate 05-121781, 168 h
[19] = tested on: Human immunodeficiency virus 1; test: Antiviral activity against HIV1 isolate 05-121784 assessed as inhibition of viral replication after 7 days by scintillation counting; format: functional, organism-based; conditions: Human immunodeficiency virus 1, isolate 05-121784, 168 h
[20] = tested on: Human immunodeficiency virus 1; test: Antiviral activity against HIV1 isolate 05-121795 assessed as inhibition of viral replication after 7 days by scintillation counting; format: functional, organism-based; conditions: Human immunodeficiency virus 1, isolate 05-121795, 168 h
[21] = tested on: Human immunodeficiency virus 1; test: Antiviral activity against HIV1 isolate 05-121800 assessed as inhibition of viral replication after 7 days by scintillation counting; format: functional, organism-based; conditions: Human immunodeficiency virus 1, isolate 05-121800, 168 h
[22] = tested on: Human immunodeficiency virus 1; test: Antiviral activity against HIV1 isolate 05-121801 assessed as inhibition of viral replication after 7 days by scintillation counting; format: functional, organism-based; conditions: Human immunodeficiency virus 1, isolate 05-121801, 168 h
[23] = tested on: Human immunodeficiency virus 1; test: Antiviral activity against HIV1 isolate 05-121802 assessed as inhibition of viral replication after 7 days by scintillation counting; format: functional, organism-based; conditions: Human immunodeficiency virus 1, isolate 05-121802, 168 h

Chain of Angiotensin-converting enzyme (P12821 whole entry): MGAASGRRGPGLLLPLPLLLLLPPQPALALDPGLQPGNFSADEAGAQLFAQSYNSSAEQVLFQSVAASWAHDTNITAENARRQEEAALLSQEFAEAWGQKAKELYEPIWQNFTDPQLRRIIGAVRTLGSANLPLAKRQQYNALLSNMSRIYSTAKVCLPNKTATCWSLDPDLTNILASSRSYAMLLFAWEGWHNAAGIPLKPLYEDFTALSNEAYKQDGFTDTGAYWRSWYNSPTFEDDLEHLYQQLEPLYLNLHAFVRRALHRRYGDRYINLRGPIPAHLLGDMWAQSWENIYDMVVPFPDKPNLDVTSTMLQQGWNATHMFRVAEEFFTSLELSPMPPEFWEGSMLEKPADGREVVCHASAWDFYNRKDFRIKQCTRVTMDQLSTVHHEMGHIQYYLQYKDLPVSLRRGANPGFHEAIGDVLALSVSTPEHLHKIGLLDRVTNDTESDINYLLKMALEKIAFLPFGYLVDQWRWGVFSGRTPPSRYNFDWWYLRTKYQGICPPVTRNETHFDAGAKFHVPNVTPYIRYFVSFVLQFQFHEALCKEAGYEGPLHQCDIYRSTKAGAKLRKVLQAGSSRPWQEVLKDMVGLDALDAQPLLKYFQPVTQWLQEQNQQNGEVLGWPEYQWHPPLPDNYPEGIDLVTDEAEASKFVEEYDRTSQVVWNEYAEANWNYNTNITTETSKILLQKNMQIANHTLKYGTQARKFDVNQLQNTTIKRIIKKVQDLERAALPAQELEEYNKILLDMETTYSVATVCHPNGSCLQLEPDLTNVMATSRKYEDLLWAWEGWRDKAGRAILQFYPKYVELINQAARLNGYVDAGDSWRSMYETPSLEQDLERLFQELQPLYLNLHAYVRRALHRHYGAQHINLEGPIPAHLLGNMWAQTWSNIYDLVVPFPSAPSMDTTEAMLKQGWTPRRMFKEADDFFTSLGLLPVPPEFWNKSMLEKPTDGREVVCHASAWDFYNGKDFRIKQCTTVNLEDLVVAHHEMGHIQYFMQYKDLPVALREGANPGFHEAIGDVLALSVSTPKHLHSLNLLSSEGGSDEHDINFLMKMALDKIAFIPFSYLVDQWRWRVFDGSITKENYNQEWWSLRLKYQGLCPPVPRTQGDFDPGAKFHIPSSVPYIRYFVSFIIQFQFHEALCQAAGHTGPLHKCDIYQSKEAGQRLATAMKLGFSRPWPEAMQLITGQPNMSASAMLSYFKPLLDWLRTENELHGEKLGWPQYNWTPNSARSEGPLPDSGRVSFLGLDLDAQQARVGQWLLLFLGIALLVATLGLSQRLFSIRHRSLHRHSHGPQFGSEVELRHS
Chain of C-X-C chemokine receptor type 4 (Homo sapiens) (P61073 whole entry): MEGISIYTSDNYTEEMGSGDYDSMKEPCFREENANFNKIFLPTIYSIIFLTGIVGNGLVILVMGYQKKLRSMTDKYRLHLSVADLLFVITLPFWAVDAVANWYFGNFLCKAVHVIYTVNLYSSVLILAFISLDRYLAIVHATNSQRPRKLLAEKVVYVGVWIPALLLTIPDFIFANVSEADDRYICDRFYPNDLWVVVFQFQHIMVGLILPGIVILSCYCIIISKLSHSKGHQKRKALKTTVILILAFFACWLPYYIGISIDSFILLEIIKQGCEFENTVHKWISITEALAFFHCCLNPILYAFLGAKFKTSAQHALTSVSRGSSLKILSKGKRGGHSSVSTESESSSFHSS

CN1CCN(c2cccc3nc(CN(C)[C@H]4CCCc5cccnc54)c(CO)n23)CC1
IC50 [1]: 4.6 nM
IC50 [2]: 1.5 nM
IC50 [3]: 2.01 nM
IC50 [4]: 3.14 nM
inhibition [5]: 110%
inhibition (INH) [6]: Not Active
clearance [7]: 5.5 mL/min/kg
Vd [8]: 4.2 L/kg
half-life [9]: 8.6 h
half-life [10]: > 12 h
bioavailability [11]: 10%
bioavailability [12]: 21%
IC50 [13]: 193 nM
IC50 [14]: 1 nM
IC50 [15]: 1 nM
IC50 [16]: 1 nM
IC50 [17]: 1 nM
IC50 [18]: 1 nM
IC50 [19]: 1 nM
IC50 [20]: 1 nM
IC50 [21]: 1 nM
IC50 [22]: 1 nM
IC50 [23]: 1 nM
